# Assay outcomes: PubChem BioAssay, several laboratories
# Compounds with a hit are over-represented: about 5.1% of the library has one in this group of screens.
# APP 5'UTR act: activators of APP 5'UTR luciferase reporter, primary screen, SH-SY5Y cells; SH-SY5Y APP 5'UTR luciferase reporter, luminescence; zero percent = DMSO vehicle wells; activation, % at 2 µM; 1% of 190,000 active; AID 1276, 2008;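 active = activation above a set limit, based on mean plus 3 SD of controls, cut at about 140% in these data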
# STAT1 activator: STAT1 signaling activators, primary screen, cell-based, HTS, luciferase reporter. NIH 3T3 STAT1-luciferase reporter, IFN-gamma, luminescence; 100% = IFN-gamma alone, no compound. activation (% of control), % at 5.5 µM. 2.6% of 200,000 active. AID 932, 2007;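 active = activation above the screen-wide mean activation plus 3 SD, cut at about 130% in these data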;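 also: raw ratio to IFN-gamma control signal so 100% means no change and 0% no light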
# STAT1 blocker: STAT1 signaling inhibitors, primary screen, cell-based, HTS, luciferase reporter | NIH 3T3 STAT1-luciferase reporter, IFN-gamma, luminescence | inhibition, % at 5.5 µM | 0.35% of 200,000 active | AID 920, 2007;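 active = inhibition above a set limit, the mean inhibition across all tested compounds plus 3 SD, cut at about 34% in these data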;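 also: 0% = IFN-gamma with DMSO and 100% = IFN-gamma with 300 µM nifuroxazide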
# NF-kB neuron act: activators of NF-kB expression in neurons, primary screen, cell-based, HTS | fold change at 12.5 µM | human neuronal cells, NF-kB reporter expression; hits give high values | 1.6% of 190,000 active | AID 1239, 2008; in the data active = fold change above about 3.3
# STAT3 act: IL-6 driven STAT3 reporter potentiators, primary screen, U3A cells, luciferase, luminescence, MLSCN library | activation (% of control), % at 5.6 µM | AID 871, 2007 | IL-6 STAT3-luciferase reporter; 100% = signal with IL-6 EC80 alone | 0.91% of 190,000 active;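 active = activation above the screen-wide mean of compound activation plus 3 SD, cut at about 130% in these data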;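 also: 0% = background luminescence of wells with medium and substrate only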
#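 Test system: human U3A cells carrying STAT3-luciferase construct; control set: IL-6-only wells as 100% reference; timing: compound pre-incubation 1 h before IL-6, then 6 h stimulation at 37 °C; also added: IL-6 stimulus at 33 ng/mL final; evaluation: % activation versus median of IL-6-stimulated wells; detection: reporter luminescence signal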
# STAT3 inh: IL-6 driven STAT3 reporter inhibitors, primary screen, U3A cells, luciferase, luminescence, MLSCN library | IL-6 STAT3-luciferase reporter; host cell line lacks STAT1 | inhibition, % at 5.5 µM | 0.89% of 190,000 active;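 active = inhibition above the mean inhibition across all screened compounds plus 3 SD, cut at about 44% in these data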;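 also: 0% = DMSO only wells and 100% = 100 µM nifuroxazide control wells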
# STAT1 activ conf: STAT1 signaling activators, confirmation, cell-based, HTS, luciferase reporter. shares compounds with STAT1 activator. NIH 3T3 STAT1-luciferase reporter, IFN-gamma potentiation, luminescence; 100% = IFN-gamma EC80 alone, no compound. activation (% of control), % at 5.7 µM. 97% of 1,200 active;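 active = activation above a set limit carried over from the earlier primary STAT1 screen, cut at about 140% in these data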;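 also: simple ratio to median IFN-gamma plus DMSO wells so 0% means no light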
# NFkB act STAT1ct: NF-kB reporter activators, TNF-alpha stimulated, counter-screen for STAT1 activator project, cell-based, HEK293T, luciferase luminescence; shares compounds with STAT1 activator; 100% = TNF-alpha with vehicle only; activation (% of control), % at 5.7 µM; 43% of 1,200 active; AID 1306, 2008;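 active = activation above the mean of solvent-only control wells plus 3 SD, set per campaign, cut at about 130% in these data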;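 also: TNF-alpha given at a submaximal dose yielding about 80% of full reporter signal; values are well signal over median control so 100% means no change and 0% no light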
# STAT3 act 2: STAT3 reporter activation by STAT1 hits, confirmation, counter-screen for STAT1 activator project, U3A cells, luciferase, luminescence; shares compounds with STAT1 activator; IL-6; cells lack STAT1; 100 = IL-6 alone, no compound effect; activation (% of control), % at 5.7 µM; 46% of 1,200 active; AID 1316, 2008;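 active = activation above the solvent-only control well mean plus 3 SD, set per plate batch, cut at about 110% in these data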;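 also: 0% = no luminescence and 100% = median IL-6 plus DMSO wells; higher means more STAT3 reporter activation so hits are non-selective activators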
# Starred values were filed as active, the others as inactive; / = no result shown.
SMILES,APP 5'UTR act,STAT1 activator,STAT1 blocker,NF-kB neuron act,STAT3 act,STAT3 inh,STAT1 activ conf,NFkB act STAT1ct,STAT3 act 2
CCNC(=O)NC(=O)COC(=O)C1CSC2(C)CCC(=O)N12 (stereo not given),22,97,1,1.1,101,4,/,/,/
CC1CCc2nc(NC(=O)C3CCCO3)sc2C1 (stereo not given),172*,161*,-66,3.5*,90,12,189*,103,96
N#Cc1c(NC(=O)c2ccccc2)sc2c1CCC2,109,169*,-67,3.8*,94,7,191*,118,103
CC(C(=O)N1CCOCC1)N1C(=O)c2cccc3cccc(c23)C1=O (stereo not given),-8,99,0,1.2,97,10,/,/,/
O=C(Nc1ccccc1)c1ccc(OC(=O)c2cc3ccccc3o2)cc1,6,104,-4,1.8,109,-4,/,/,/
Cc1ccc(/C=C/C(=O)Nc2ccccc2C(N)=O)cc1,183*,152*,-60,5.3*,75,33,180*,112,88
COC(=O)C(CCCN1C(=O)c2ccccc2C1=O)(NC(C)=O)c1nnn(C)n1 (stereo not given),11,100,-2,1.3,92,11,/,/,/
Cc1cc(C)c(N2CCN(S(=O)(=O)N3CCCCCC3)CC2)c(C)c1,17,97,3,0.53,105,0,/,/,/
C=CCNc1nc(S(=O)Cc2ccc(C)cc2)nc2c1CCCC2 (stereo not given),-4,94,6,1.6,92,11,/,/,/
CCCC(=O)Nc1cc(C(=O)O)ccc1S(=O)(=O)c1ccc(Cl)cc1,-11,98,2,1,104,4,/,/,/
CCOc1ccc2c(c1)c(N=O)c(O)n2C,-15,99,1,1.2,102,-4,/,/,/
Brc1ccc2nc(-c3c[nH]c4ccccc34)cn2c1,213*,194*,-107,1,98,4,287*,143*,113*
COCCN(C(=S)Nc1ccc(C)cc1C)C(C)c1ccco1 (stereo not given),10,104,-6,1.2,102,2,/,/,/
Cc1cc(-n2c(C)cc(C(=O)CSc3ccc4c(c3)OCCO4)c2C)no1,15,94,6,1.1,97,9,/,/,/
Cc1ccc(/C=N/c2sc3c(c2C#N)CCC3)o1,-1,167*,-73,0.97,88,17,188*,135*,105
NS(=O)(=O)c1ccc(NC(=O)C2C3C=CC(C3)C2C(=O)O)cc1 (stereo not given),2,103,-5,0.96,108,-7,/,/,/
O=C(c1ccccc1)c1cnc(Nc2ccccc2Cl)s1,174*,162*,-69,7.3*,106,-6,214*,135*,113*
Cc1cc(C)c(OCC(=O)NCC2CCCO2)c(C)c1 (stereo not given),4,105,-6,1.2,110,-8,/,/,/
O=C(N/N=C/C(Cl)=C/c1ccccc1)c1ccco1,89,156*,-61,4.3*,94,9,186*,134*,109
Cc1ccc2nc(NC(=O)Cc3cccs3)sc2c1,94,154*,-58,3.7*,84,25,180*,137*,87
COCCn1cnnc1SCC(=O)Nc1cc(OC)c([N+](=O)[O-])cc1C,-23,96,4,1.1,114,-8,/,/,/
O=C(c1ccc(F)cc1F)N1CCN(c2n[nH]c(=O)[nH]c2=O)CC1,0,97,2,1.1,106,4,/,/,/
COc1ccc(-c2cc(=O)c3cc(F)ccc3[nH]2)cc1,5,102,-3,1.2,105,-9,/,/,/
CCn1c(O)c(/C=C2\C=Nc3ccccc32)sc1=O,154*,178*,-88,3.1,126,-27,175*,140*,126*
Cc1nn(C)c(C)c1/C=N/NC(=O)c1csc2ccccc12,-10,114,-16,1.2,107,-5,/,/,/
SMILES,APP 5'UTR act,STAT1 activator,STAT1 blocker,NF-kB neuron act,STAT3 act,STAT3 inh,STAT1 activ conf,NFkB act STAT1ct,STAT3 act 2
CCOc1ccc(NC(=O)c2ccc(NC(=O)CSc3nc4ccccc4c(=O)[nH]3)cc2)cc1,-13,99,0,1.1,107,0,/,/,/
Cc1sc2ncnc(OCC(=O)N3CCN(C(=O)c4ccco4)CC3)c2c1C,22,91,9,1,108,-4,/,/,/
Cc1cccc(Nc2nc3ccccc3s2)c1C,158*,174*,-84,9.2*,82,22,218*,151*,108
CCc1cc2c(=O)c(-c3ccc4c(c3)OCCO4)coc2cc1OS(C)(=O)=O,87,156*,-62,2.3,108,-6,160*,137*,117*
O=C(NCc1ccccn1)c1cc(-c2ccc(-c3ccccc3)cc2)nc2ccccc12,107,156*,-63,1.9,115,-16,199*,107,148*
CC(C)c1ccc(NC(=O)c2snc3ccc(Cl)cc23)cc1,120,158*,-64,2.3,131,-31,194*,126,139*
CCC(Sc1ncnc2c1nnn2-c1ccc(F)cc1)C(=O)OC (stereo not given),9,117,-19,2.1,97,4,/,/,/
Cc1cc(NC(=O)COC(=O)c2cccc(OCc3ccccc3)c2)no1,-6,105,-6,1.2,111,-10,/,/,/
O=C(Nc1nncs1)c1cc2c(s1)CCC2,40,127,-29,1.1,105,-4,/,/,/
C=CCn1c(=O)/c(=C2/SC(C)=C(C)N2CC)s/c1=C1/C(=O)N(C)C(=S)N1c1ccccc1,-2,98,2,/,96,6,/,/,/
O=C(COC(=O)C1Cc2ccccc2CN1C(=O)c1ccccc1Cl)Nc1ccc(N2CCOCC2)cc1 (stereo not given),-9,103,-3,0.9,107,-5,/,/,/
O=C(COC(=O)C1COc2ccccc2O1)NC(=O)Nc1ccc2c(c1)OCCO2 (stereo not given),25,104,-5,1.4,109,-6,/,/,/
Cc1cc(C(F)(F)F)c(C#N)c(SCC(=O)Nc2nc3ccccc3s2)n1,180*,152*,-60,0.77,120,-21,261*,126,193*
Cc1ccnc(NC(=O)c2sc3ccccc3c2Cl)c1,148*,165*,-73,3.6*,72,33,130*,59,50
